The text below walks through data of PubChem BioAssay.

Test [1] can be described thus: OD615 S. cerevisiae growth inhibition, permissive medium, pilot counter-assay, permissive growth control for S. cerevisiae lifespan shortening project (AID 705;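 active means growth inhibition above 25% in both replicates, a cutoff set 3 SD above the mean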). The conditions noted are these: OD615, 24 h, at 10 µM, hits give high values. A digest of the protocol: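 System: Engineered DeaD yeast | Buffer or medium: SC raffinose/galactose permissive medium | Incubation: Cells pre-grown 4 h, then 24 h compound exposure, 30 °C humidified | Measured by: Absorbance (optical density) at 615 nm | Read-out: Reduction in yeast growth (OD615)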

Test [2] is described as follows: Restrictive medium S. cerevisiae growth inhibition, OD615, pilot screen of yeast lifespan reduction project, restrictive growth control (AID 706;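 active means growth inhibition above a set limit, 3 SD over mean compound inhibition, in both replicates, cut at about 43% in these data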;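 further: modified DeaD lifespan yeast strain shifted to restrictive glucose medium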). The conditions noted are these: OD615, 48 h, at 10 µM, hits give high values. A digest of the protocol:
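Material: modified S. cerevisiae; Medium: glucose-based CSMM-D restrictive medium; Compound dosing: one concentration, 10 µM final, 0.25% DMSO; Incubation: 48 h compound exposure at 30 °C; Measured by: OD615.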

Test [3] can be described thus: viability gain of MRP-1-high H69AR cells under doxorubicin, pilot screen, MRP-1 activator project, CellTiter-Glo, duplicate (AID 807;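 active means viability increase at or above a cutoff of the median across tested compounds plus 3 SD, cut at about 8.5% in these data, passing the limit was not always enough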;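 further: compound pretreatment 18-22 h then 72 h combined with doxorubicin; 0% = doxorubicin alone and 100% = vehicle without doxorubicin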). To be noted: H69AR viability with doxorubicin, CellTiter-Glo luminescence; at 10 µM; hits give high values.
Test [4] is described as follows: growth suppression of beta-catenin knockout HCT116, pilot screen, human colon tumor cells (AID 823;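 active means cell viability at or below a set limit in both duplicate runs, the limit being the all-compound median minus 4 SD, cut at about 23% in these data, passing the limit was not always enough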;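 further: 0% = wells killed by 20 µM Hyamine and 100% = untreated DMSO cell wells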). The conditions noted are these: CellTiter-Glo, 60 h, at 10 µM, hits give low values.
The nature of test [5]: growth suppression of PTEN-deleted HCT116, pilot screen, cell-based, HCT116 clonal line, CellTiter-Glo (AID 824).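 Further: 0% = 20 µM Hyamine control and 100% = vehicle cell control.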 The conditions noted are these: 60 h, at 10 µM, hits give low values.
Test [6] can be described thus: inhibitors of the yeast RAM network, pilot screen, dse1pr::URA3 reporter, 5-FOA selection (AID 869;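 active means inhibition over a set limit, the all-compound mean plus 3 SD, in both replicate runs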;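 further: 0% = DMSO wells with no growth and 100% = 10 µM 1-NA-PP1 with full growth; RAM network block rescues cells from 5-FOA so hits raise OD615 growth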). To be noted: S. cerevisiae dse1pr::URA3 5-FOA growth, OD615, 2 d; at 10 µM; hits give high values; strain carries analog-sensitive mutant Cbk1 kinase.
Test [7] is described as follows: RAM signaling pathway blockade in yeast – S. cerevisiae, Pdr1DBD-CYC8 efflux-inhibited sensitized strain, primary screen (AID 1298;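 active means RAM network inhibition above 8.4% in each of two replicates, 3 SD over the compound average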;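 further: 0% = DMSO untreated cells without growth and 100% = 10 µM 1-NA-PP1 full growth; higher means more yeast growth rescued from 5-FOA killing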). To be noted: S. cerevisiae cbk1-as DSE1-URA3 strain, 5-FOA growth OD615, 2 d; at 50 µM; hits give high values.

Each structure is given as a SMILES string. Values without a mark were called inactive. Results filed as inconclusive are left out. The source made the active and inactive calls.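 How the source made its calls, unless noted: active means viability at or below 27.92% in each of two runs, the all-compound median minus 4 SD; inconclusive means no clear call, values can overlap the other calls; inactive means the rest.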

Regarding `CCC(Sc1nc(C)cc(=O)[nH]1)C(=O)Nc1sc2c(c1C#N)CCCC2` (stereo not drawn), the figures for the growth inhibition in test [1] and in test [2] were -14% and -12.3%, respectively. Besides, in test [3], the viability increase was -3.49%. Also, the viability is 92.9% in test [4] and 91.4% in test [5]. Besides, the inhibition in test [6] was 2.01%. For the same compound, in test [7], the RAM network inhibition was 6.25%.

As to `COc1ccc(Cc2nc(-c3ccc(-n4cccc4)cc3)no2)cc1OC`, the growth inhibition in test [1] is -2.5%; in test [2] it was -10.8%. For the same compound, in test [3], the viability increase was 2.61%. Also, the figures for the viability in test [4] and in test [5] were 28% and 54.7%, respectively. In addition, the inhibition in test [6] was 4.33%. For the same compound, in test [7], the RAM network inhibition is 9.02%.

Turning to `COc1ccccc1-c1nnc(SCC(=O)N2CCOCC2)o1`, the growth inhibition in test [1] is -12.5%; in test [2], 0.015%. In addition, the viability increase in test [3] was -3.69%. Besides, the viability in test [4] is 93.8%; in test [5], 95.7%. The inhibition in test [6] was 1.75%. The RAM network inhibition in test [7] was 2.61%.

As to `CCN(CC)CCN=C1CCCc2ccccc2N1`, the growth inhibition in test [1] was -1.96%; in test [2], 5.53%. Further, the viability increase in test [3] was -2.11%. Moreover, the figures for the viability in test [4] and in test [5] were 86.9% and 87%, respectively. In addition, the inhibition in test [6] was 2.3%. For the same compound, the RAM network inhibition in test [7] was 0.67%.

On to `CCOC(=O)CSc1ccc2nnc(-c3ccccc3)n2n1`, for which the growth inhibition in test [1] is -8.02%; in test [2], -9.2%. For the same compound, in test [3], the viability increase is -0.81%. For the same compound, the viability in test [4] is 108%; in test [5] it was 93.5%. Further, the inhibition in test [6] is 1.15%. The RAM network inhibition in test [7] was 0.11%.

Regarding `O=C(O)c1n[nH]c2ccccc12`, the results for the growth inhibition in test [1] and in test [2] were -1.77% and -21.2%, respectively. For the same compound, in test [3], the viability increase is -2.36%. Also, the viability was 99.2% in test [4] and 95.6% in test [5]. Further, in test [6], the inhibition was 0.89%. For the same compound, the RAM network inhibition in test [7] is 0.16%.

In the case of `O=C(Nc1nccs1)C1CCN(S(=O)(=O)c2cccnc2)CC1`, the growth inhibition was -4.93% in test [1] and 3.12% in test [2]. In test [3], the viability increase was -0.26%. For the same compound, the viability in test [4] was 102%; in test [5], 101%. For the same compound, in test [6], the inhibition is 0.905%. Moreover, in test [7], the RAM network inhibition is -0.78%.

Regarding `COc1ccc(-c2cc(C(=O)O)c3ccccc3n2)c(OC)c1`, the results for the growth inhibition in test [1] and in test [2] were -10.4% and 0.26%, respectively. In addition, the viability increase in test [3] was -2.6%. Further, the figures for the viability in test [4] and in test [5] were 82.2% and 89.3%, respectively. Moreover, the inhibition in test [6] is 1.47%. In addition, in test [7], the RAM network inhibition was 5.56%.

In the case of `Cn1nc(-c2ccc(Cl)cc2)c2cc(C(=O)NCCCN3CCOCC3)sc21`, the growth inhibition is -3.37% in test [1] and 5.94% in test [2]. The viability increase in test [3] is -7.82%. In addition, the viability in test [4] was 4.12% (active); in test [5], 5.19% (active). Also, the inhibition in test [6] was -0.235%. The RAM network inhibition in test [7] is -0.16%.

For `O=C1CC(c2nc3ccccc3[nH]2)CN1c1cccc(C(F)(F)F)c1` (stereo not drawn), the growth inhibition is -1.92% in test [1] and 4.75% in test [2]. In addition, the viability increase in test [3] is 6.49%. The results for the viability in test [4] and in test [5] were 86% and 76.5%, respectively. Moreover, the inhibition in test [6] was 1.1%. Also, the RAM network inhibition in test [7] was -2.12%.

Regarding `O=C(NCc1ccc2c(c1)OCO2)c1ccc(NC(=O)C2CCCO2)cc1` (stereo not drawn), the values for the growth inhibition in test [1] and in test [2] were -11% and -20.2%, respectively. In addition, in test [3], the viability increase is -2.17%. The viability in test [4] was 102%; in test [5], 103%. Besides, the inhibition in test [6] is 3.76%. For the same compound, the RAM network inhibition in test [7] was 4.81%.

As to `CC(=O)c1ccc(-n2nncc2C(C)(C)C)cc1`, the growth inhibition was -3.02% in test [1] and -2.67% in test [2]. Also, in test [3], the viability increase was -0.85%. Also, the viability is 98.6% in test [4] and 99.5% in test [5]. Besides, the inhibition in test [6] was 1.47%. The RAM network inhibition in test [7] was 0.78%.

In the case of `COC(=O)c1sc2ccccc2c1N`, the results for the growth inhibition in test [1] and in test [2] were 1.37% and 27.7%, respectively. The viability increase in test [3] was -3.26%. In addition, the viability is 101% in test [4] and 94.6% in test [5]. Also, the inhibition in test [6] is 0.515%. Further, the RAM network inhibition in test [7] is 2.29%.

For `CCOCCCNC(=O)C(c1ccc(Cl)cc1)N1CCN(c2ccccc2)CC1` (stereo not drawn), the growth inhibition is -7.14% in test [1] and 6.11% in test [2]. Besides, the viability increase in test [3] is -2.39%. The viability in test [4] was 87%; in test [5] it was 85%. Also, the inhibition in test [6] was 0.95%. In addition, the RAM network inhibition in test [7] was 3.13%.

Consider `O=C(c1coc2ccccc2c1=O)N1CCN(c2cccc(C(F)(F)F)c2)CC1`, for which the results for the growth inhibition in test [1] and in test [2] were -20% and -32.1%, respectively. Besides, in test [3], the viability increase is 0.69%. Moreover, the viability was 99.8% in test [4] and 99.9% in test [5]. The inhibition in test [6] was 1.23%. For the same compound, the RAM network inhibition in test [7] was 5.68%.

For `N#Cc1ccc(CSCC(=O)O)cc1`, the growth inhibition in test [1] is -10.3%; in test [2] it was -2.01%. In test [3], the viability increase was 1.1%. Also, the viability is 97.4% in test [4] and 107% in test [5]. Moreover, the inhibition in test [6] is 2.8%. Also, the RAM network inhibition in test [7] was 4.42%.

Regarding `Cc1c(C(=O)N2CCN(C(=O)c3ccco3)CC2)sc2nc(-c3ccc(F)cc3)cn12`, the results for the growth inhibition in test [1] and in test [2] were -0.195% and 3.62%, respectively. Further, the viability increase in test [3] is -2.53%. For the same compound, the viability in test [4] was 91.8%; in test [5], 89.3%. Moreover, the inhibition in test [6] is 0.195%. The RAM network inhibition in test [7] is 3.7%.

Regarding `O=C(c1ccc(CS(=O)(=O)c2ccccc2)o1)N1CCOCC1`, the growth inhibition was -12.2% in test [1] and -15.5% in test [2]. Besides, the viability increase in test [3] is -0.71%. Further, the viability is 105% in test [4] and 95.8% in test [5]. In test [6], the inhibition is 1.19%. Moreover, the RAM network inhibition in test [7] was 3.8%.

Turning to `O=C(NCC1CCCO1)c1ccc2c(c1)OCO2` (stereo not drawn), the growth inhibition in test [1] is -3.01%; in test [2] it was 6%. Also, the viability increase in test [3] is 0.18%. The figures for the viability in test [4] and in test [5] were 98.4% and 94.3%, respectively. The inhibition in test [6] is 0.385%. Besides, in test [7], the RAM network inhibition was 3.13%.

With `Cc1nc(N2CCN(C(=O)c3ccco3)CC2)c2c3c(sc2n1)CCC3`, the growth inhibition is -10.5% in test [1] and 5.55% in test [2]. The viability increase in test [3] was -1.12%. Moreover, the viability was 79.8% in test [4] and 83% in test [5]. The inhibition in test [6] is 1.16%. Further, in test [7], the RAM network inhibition is 5%.

For the compound `CCOc1ccc(N(CC(=O)Nc2ccc(C)cc2)S(=O)(=O)c2c(C)noc2C)cc1`, the growth inhibition was -18.5% in test [1] and -19.6% in test [2]. In addition, the viability increase in test [3] is -3.45%. For the same compound, the figures for the viability in test [4] and in test [5] were 79.4% and 67.4%, respectively. Also, the inhibition in test [6] was 1.29%. The RAM network inhibition in test [7] was 4.04%.

As for `CCCCN(C)c1nc(-c2ccco2)c2c(c1C#N)CC(C)(C)OC2`, the growth inhibition in test [1] was -9.48%; in test [2] it was 0.09%. Moreover, the viability increase in test [3] is -4.56%. For the same compound, the figures for the viability in test [4] and in test [5] were 96.3% and 98.3%, respectively. The inhibition in test [6] was 1.63%. In test [7], the RAM network inhibition is -0.79%.

Turning to `CCc1ccc(S(=O)(=O)NCc2cn3c(C)csc3n2)s1`, the growth inhibition is 0.075% in test [1] and 5.25% in test [2]. Besides, the viability increase in test [3] was -2.89%. The viability in test [4] was 102%; in test [5], 94.1%. Further, the inhibition in test [6] is 0.37%. In addition, the RAM network inhibition in test [7] is 2.22%.

Consider `COc1ccc(CCNC(=O)CN(c2ccccc2OC)S(C)(=O)=O)cc1OC`, for which the figures for the growth inhibition in test [1] and in test [2] were -2.94% and 9.29%, respectively. The viability increase in test [3] is -1.9%. In addition, the results for the viability in test [4] and in test [5] were 106% and 96.8%, respectively. Besides, the inhibition in test [6] was 1.04%. For the same compound, the RAM network inhibition in test [7] was 1.38%.
